The values below come from ChEMBL document CHEMBL1143066, “Characterization and optimization of selective, nonpeptidic inhibitors of cathepsin S with an unprecedented binding mode” (J Med Chem, 2007).

Common to all, as to type: functional
Substrate in data set [1]: CCCc1ccc(-c2ccccc2OCC(=O)Nc2ccc3c(C)c(CC(=O)O)c(=O)oc3c2)c(F)c1F
Nature of the data set: (§1) Activity of cathepsin S assessed as substrate cleavage efficiency. The procedure, abridged: (§2)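 Cathepsin S at 37 °C in pH 6.1 100 mM sodium phosphate, 100 mM NaCl, 1 mM DTT, 1 mM EDTA, 0.001% Tween-20. AMCA substrate added from DMSO at ≥6-fold below its K_M. Run in duplicate with and without enzyme. Fluorescence (ex 370/em 455 nm) read over up to 15 min. Slope gave V_max/K_M; k_cat/K_M used AMCA calibration and E-64c-titrated enzyme concentration.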

Substrate in data set [2]: Cc1c(CC(=O)O)c(=O)oc2cc(NC(=O)COc3ccccc3-c3ccc(CC4CCCCC4)c(F)c3F)ccc12
Described as §1. The procedure, abridged:
as §2

Substrate in data set [3]: Cc1c(CC(=O)O)c(=O)oc2cc(NC(=O)COc3ccccc3-c3ccc(CC(C)C)c(F)c3F)ccc12
The data set is described as §1. The gist of the method:
as §2

Substrate in data set [4]: CCc1ccc(-c2ccccc2OCC(=O)Nc2ccc3c(C)c(CC(=O)O)c(=O)oc3c2)c(F)c1F
The description is as §1. The procedure, abridged:
as §2

Substrate in data set [5]: COc1ccc(-c2ccccc2OCC(=O)Nc2ccc3c(C)c(CC(=O)O)c(=O)oc3c2)c(F)c1F
The description is as §1. The procedure, abridged:
as §2

Substrate in data set [6]: Cc1c(CC(=O)O)c(=O)oc2cc(NC(=O)COc3ccccc3-c3ccc(F)c(F)c3F)ccc12
Described as §1. The gist of the method:
as §2

Substrate in data set [7]: CCCCc1ccc(-c2ccccc2OCC(=O)Nc2ccc3c(C)c(CC(=O)O)c(=O)oc3c2)c(F)c1F
Described as §1. The procedure, abridged:
as §2

B1: Cathepsin S (Homo sapiens), P25774 (protein)
chain: MKRLVCVLLVCSSAVAQLHKDPTLDHHWHLWKKTYGKQYKEKNEEAVRRLIWEKNLKFVMLHNLEHSMGMHSYDLGMNHLGDMTSEEVMSLMSSLRVPSQWQRNITYKSNPNRILPDSVDWREKGCVTEVKYQGSCGACWAFSAVGALEAQLKLKTGKLVSLSAQNLVDCSTEKYGNKGCNGGFMTTAFQYIIDNKGIDSDASYPYKAMDQKCQYDSKYRAATCSKYTELPYGREDVLKEAVANKGPVSVGVDARHPSFFLYRSGVYYEPSCTQNVNHGVLVVGYGDLNGKEYWLVKNSWGHNFGEEGYIRMARNKGNHCGIASFPSYPEI
Regarding B1, the kcat/Km (commonly the second-order rate constant that governs catalysis at low substrate concentration) in data set [1] was 145000 M⁻¹ s⁻¹; in data set [2] it was 15700 M⁻¹ s⁻¹; in data set [3] it was 288000 M⁻¹ s⁻¹; in data set [4] it was 25900 M⁻¹ s⁻¹; in data set [5], 2700 M⁻¹ s⁻¹; in data set [6] it was 27000 M⁻¹ s⁻¹. For the same protein, the kcat/Km in data set [7] amounted to 85000 M⁻¹ s⁻¹.
